In the library only some 2.9% were active in any assay of this set; here they are far more common.
Kir21 inh – inhibitors of mouse Kir2.1 inward-rectifier potassium channel; P35561; HEK293-Kir2.1, FluxOR thallium flux fluorescence; stronger effect = lower value; B-score at 10 µM; 310,000 tested, 0.85% active; AID 1672;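 active = fluorescence ratio B-score at or below minus 3 SD of library scores, with starting-brightness B-score within 2 SD, cut at about -4.2 in these data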;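 note: channel flux triggered by added potassium and thallium sulfate stimulus; B-score of peak minus minimum fluorescence over baseline after thallium stimulus; more negative B-score means stronger Kir2.1 block with less thallium influx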
TRPC6 activator – activates the mouse TRPC6 cation channel; Q61143; HEK293-TRPC6 membrane potential dye fluorescence; stronger effect = higher value; B-score at 10 µM; 310,000 tested, 0.13% active; AID 2550;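 active = B-score of the integrated fluorescence ratio above library mean plus 3 SD, and starting fluorescence ratio within library mean plus 5 SD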;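 note: higher score means more depolarization so channel activation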
Target sequence (Q61143 whole entry, looked up): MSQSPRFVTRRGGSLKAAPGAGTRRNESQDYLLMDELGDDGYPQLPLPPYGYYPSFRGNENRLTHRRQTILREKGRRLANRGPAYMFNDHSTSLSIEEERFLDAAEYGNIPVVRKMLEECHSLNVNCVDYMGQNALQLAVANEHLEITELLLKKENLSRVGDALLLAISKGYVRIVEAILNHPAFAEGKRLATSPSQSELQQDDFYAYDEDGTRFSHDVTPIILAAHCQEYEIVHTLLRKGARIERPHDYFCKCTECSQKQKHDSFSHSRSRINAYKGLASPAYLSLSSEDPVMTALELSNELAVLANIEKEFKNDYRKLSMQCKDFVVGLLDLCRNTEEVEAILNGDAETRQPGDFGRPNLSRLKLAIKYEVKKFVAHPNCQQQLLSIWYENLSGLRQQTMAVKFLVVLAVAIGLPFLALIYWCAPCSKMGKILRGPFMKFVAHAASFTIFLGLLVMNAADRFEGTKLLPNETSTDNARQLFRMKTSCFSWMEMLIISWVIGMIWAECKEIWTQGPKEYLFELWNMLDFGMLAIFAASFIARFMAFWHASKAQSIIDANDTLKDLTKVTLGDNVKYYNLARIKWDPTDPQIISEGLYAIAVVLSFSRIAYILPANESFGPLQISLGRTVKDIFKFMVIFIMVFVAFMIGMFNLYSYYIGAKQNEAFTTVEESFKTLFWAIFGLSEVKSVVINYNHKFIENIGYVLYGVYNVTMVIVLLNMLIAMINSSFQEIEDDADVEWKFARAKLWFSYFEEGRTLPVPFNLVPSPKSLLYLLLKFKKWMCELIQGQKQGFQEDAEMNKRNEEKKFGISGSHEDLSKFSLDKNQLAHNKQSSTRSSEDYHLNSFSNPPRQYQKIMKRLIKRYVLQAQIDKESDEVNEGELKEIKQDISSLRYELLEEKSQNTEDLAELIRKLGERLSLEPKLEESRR
TRPC6 inh – inhibitors of mouse TRPC6 channel; HEK293-TRPC6, membrane potential dye, ACh-evoked depolarization; stronger effect = lower value; AID 2553; 310,000 tested, 1.1% active; Q61143; B-score at 10 µM;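 active = B-score under library mean minus 3 SD, initial fluorescence not abnormally high, positive integrated signal ratio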;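 note: B-score derived from integrated fluorescence ratio over the kinetic read; more negative B-score means stronger inhibition of depolarization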
TRPC4 PAM – TRPC4 (mouse) allosteric potentiation | Q9QUQ5 | HEK293 TRPC4beta/mu-opioid, DAMGO EC20, Fluo-4 Ca2+ flux; stronger effect = higher value | B-score at 10 µM | 310,000 tested, 0.42% active;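 active = B-score of calcium response area above 5 SD of library B-scores, with initial fluorescence ratio within 5 SD of library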;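 note: B-score of integrated fluorescence ratio over time as area under calcium response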
TRPC4 block – inhibitors of mouse TRPC4 channel | Q9QUQ5 | HEK293 TRPC4beta/mu-opioid, DAMGO-evoked Fluo4 calcium flux; stronger effect = lower value | B-score at 10 µM | 300,000 tested, 0.39% active | AID 2247;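 active = B-score over 3 SD under the library average, no early fluorescence shift, positive overall ratio signal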
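Assay system: HEK293 cells with stable TRPC4beta plus mu-opioid receptor expression; Probe or stimulus: DAMGO in two steps, submaximal then maximal; Dosing: single-point compound dosing; Measured by: Fluo4 calcium-dye fluorescence, kinetic read; Read-out basis: B score from integrated Fluo4 fluorescence ratio.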
TRPC4 act – opens the mouse TRPC4 cation channel; HEK293 TRPC4beta/mu-opioid, Fluo4 calcium fluorescence; stronger effect = higher value; B-score at 10 µM; 310,000 tested, 0.49% active;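 active = B-score above 5 SD of library B-scores, and initial fluorescence ratio not above library mean plus 5 SD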;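 note: positive B-score marks a calcium rise read as TRPC4 activation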
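Material: HEK293 stable line with TRPC4beta plus mu-opioid receptor; technique: Fluo4 calcium-sensitive dye fluorescence, kinetic, 1 Hz baseline; timing: Fluo4 dye loading 45 min at room temperature, 110 s recording; controls: assay buffer as low control, maximal DAMGO as high control; read-out: integrated baseline-normalised fluorescence ratio, converted to per-well B score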
* hit, by the source's call; i = inactive.

SMILES | Kir21 inh | TRPC6 activator | TRPC6 inh | TRPC4 PAM | TRPC4 block | TRPC4 act
COc1ccc(OCC(O)CN2CCC(CN3C(=O)c4cccc5cccc(c45)C3=O)CC2)cc1 (configuration not stated) | -1.4 | i | i | i | i | i
CC(=O)Nc1ccn(-c2ccccc2)n1 | -1.3 | i | i | i | i | i
Clc1ccc(-c2c[n+](Cc3cccc(Cl)c3)c3n2CCC3)cc1 | 0.39 | i | i | i | -6* | i
COc1ccc(/C=C/C(=O)c2cc(Cl)cc(Cl)c2O)c(OC)c1 | 0.86 | i | i | i | i | i
Cc1nc(S/C(=C/c2ccc(-c3cc(Cl)ccc3C)o2)C(=O)O)n[nH]1 | -1 | i | i | i | -6* | i
O=[N+]([O-])c1cc(CSC2=NCCN2)ccc1O | -0.31 | i | i | i | i | i
CN(C)C(CNC(=O)CSc1nnc(-c2ccco2)o1)c1ccccc1 (configuration not stated) | -2 | i | i | i | i | 64*
CCCn1c(N2CCN(Cc3ccc(Cl)cc3)CC2)nc2ccccc21 | -1.7 | i | i | i | i | i
CCOc1cc(N2CCOCC2)c(OCC)cc1NC(=O)CC12CC3CC(CC(C3)C1)C2 | 1.2 | i | i | 10* | i | i
COc1ccc(-n2cc(CNCCc3ncc(C)[nH]3)c(-c3ccccc3Cl)n2)cc1 | -4.8* | i | i | i | i | 148*
CN(C)C1=NC(=O)/C(=C/c2ccc(-c3ccc(S(N)(=O)=O)cc3)o2)S1 | 0.47 | i | i | i | i | i
CCn1c2ccccc2c2cc(NC(=O)CNCC3CCCO3)ccc21 (configuration not stated) | -9.1* | i | i | i | i | i
COc1ccc(C2CC(=O)N(CCCN(C)CCc3ccc(OC)c(OC)c3)C2)cc1 (configuration not stated) | 0.27 | i | i | 13* | i | i
CC(=O)N1c2ccc(S(=O)(=O)N3CCCCC3)cc2CC1C(=O)Nc1ccc(C)cc1 (configuration not stated) | 0.54 | i | i | i | i | i
C=CCNC(=O)C12CC3(C)CC(C)(CC(C)(C3)C1)C2 | 0.36 | i | i | i | i | i
CCN1CCN(c2ccc(S(=O)(=O)N3CCCCC3)cc2NC(=O)c2cccc(C)c2[N+](=O)[O-])CC1 | 0.68 | i | i | i | i | 132*
O=C(NC(=S)Nc1ccccc1N1CCCCC1)c1cccs1 | -0.38 | i | i | i | i | i
CCn1c(C)nc2cc(C(=O)N/N=C/c3cccc(O)c3O)ccc21 | 0.34 | i | i | 77* | i | i
CCOC(=O)c1ccc(NC(=S)N2CCSC2c2ccc(Br)cc2)cc1 (configuration not stated) | 0.97 | i | i | 43* | i | i
COc1ccc(C(CNC(=O)C(=O)Nc2ccc3c(c2)OCO3)N2CCN(C)CC2)cc1 (configuration not stated) | 0.19 | i | i | i | i | i
CCOC(=O)C1(Cc2ccccc2)CCCN(Cc2cnn(CC)c2)C1 (configuration not stated) | -1.9 | i | i | i | i | i
O=C(/C=C/c1ccccc1)n1cnnc1SC/C=C/c1ccccc1 | -6.9* | i | i | i | i | i
CN1CCC(N(C)S(=O)(=O)c2ccc(NC(=O)COc3ccc(Br)cc3Cl)cc2)CC1 | -1.8 | i | i | i | i | i
COc1ccc(-c2noc(CCC(=O)NCCCN3CCC(Cc4ccccc4)CC3)n2)cc1 | -4.6* | i | i | i | i | i
COc1ccc(NC(=O)CSc2nnc(NC(=O)c3ccco3)s2)cc1OC | 1.5 | i | i | i | i | i
SMILES | Kir21 inh | TRPC6 activator | TRPC6 inh | TRPC4 PAM | TRPC4 block | TRPC4 act
CC(=O)c1cccc(NC(=O)Nc2cnn(Cc3ccc(F)cc3)c2)c1 | 0.21 | i | i | i | i | i
NNC(=O)c1[nH]c2ccc([N+](=O)[O-])cc2c1-c1ccccc1 | -0.66 | i | i | i | -6* | i
Cc1ccc(OCCOCCN(C)C)c(Cl)c1 | 0.92 | i | i | i | i | i
Cc1nc(Nc2ccccc2)sc1C(=O)c1ccc(F)cc1 | -0.42 | i | i | 11* | i | i
CCCCOc1ccc(C2(C)NC(=O)NC2=O)cc1 (configuration not stated) | -0.26 | i | i | i | i | i
COc1ccc(CC(=O)OCC(=O)NC(=O)NC23CC4CC(CC(C4)C2)C3)cc1 | 0.73 | i | i | i | i | i
COc1ccc(Br)cc1CN(C)CC(=O)NCCc1ccc(S(N)(=O)=O)cc1 | -4.7* | i | i | i | i | i
c1ccc(CSc2nnnn2-c2cccc3ccccc23)nc1 | -7.4* | i | i | i | i | i
CC(Nc1nc(N2CCNCC2)nc2ccccc12)c1ccccc1 (configuration not stated) | 0.02 | i | i | i | i | 103*
CCCOc1ccc(C(=O)NNC(=S)NC(=O)c2ccccc2)cc1 | 0.88 | i | i | i | i | 167*
O=C(Nc1nnc2n1CCS2)c1ccc(Br)o1 | 0.99 | i | i | 68* | i | i
COc1cc(/C=N/O)cc(Br)c1OC | 5 | i | i | i | i | i
CN(C)C(CNC(=O)c1ccc(NC(=O)c2cccs2)cc1)c1ccccc1 (configuration not stated) | -1.1 | i | i | i | i | i
Cc1ccc2[nH]c(=O)c(CN(CCO)Cc3nnnn3CCc3ccccc3)cc2c1 | -0.86 | i | i | i | i | i
COc1cc(CNC2CCCC2)cc(Cl)c1OCc1ccc(F)cc1 | -5* | i | i | i | -7* | i
Cc1c(C)n(Cc2ccccc2)c2ccc(C(=O)NCCN3CCOCC3)cc12 | -1.6 | i | i | i | i | i
O=C(CN1C(=O)c2ccccc2S1(=O)=O)NCCc1ccccc1 | -0.24 | i | i | i | i | i
COc1ccc(CSC2=NCCN2)cc1Cl | -1.4 | i | i | 10* | i | i
CCOc1cccc2sc(N(CCN(C)C)C(=O)/C=C/c3cccs3)nc12 | 1 | i | i | i | i | i
CCN(c1nc(C)cc(OC)n1)S(=O)(=O)c1ccccc1 | -6.6* | i | i | i | i | i
